Source: ChEMBL document CHEMBL1123645, “Phenylephrine derivatives as leukotriene D4 antagonists” (J Med Chem, 1987)
The source made the active and inactive calls. No cut-off for these calls is given here.

Legend:
Cavia porcellus [1] = experiment: Inhibition of LTD4 (leukotriene) induced bronchospasm in the guinea pig when administered intraduodenally (50 mg/kg)
Cavia porcellus [2] = experiment: Inhibition of Ovalbumin (OA) induced bronchospasm in the guinea pig when administered intraduodenally at 25 mg/kg; NA means not active; assay type: functional, organism-based; set-up: dose 25 mg/kg
Procedure, shortened: (§1)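 Guinea pig bronchoconstriction induced by LTD4 or by ovalbumin. Antagonist was given intraduodenally 10 min before the agonist. […] Single-dose lines give percent inhibition at the stated id dose.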

Cavia porcellus [3] = experiment: Antagonist activity was determined by the ability to inhibit of ovalbumin induced bronchospasm when administered per orally; assay type: functional; conditions: po
Procedure, shortened: (§2)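 Guinea pig bronchoconstriction induced by LTD4 or by ovalbumin. Antagonist was dosed orally to awake animals 120 min before the agonist, which is 95 min before anesthetic. […] Single-dose lines give percent inhibition at the stated oral dose.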

[4] = target: Cysteinyl leukotriene receptor (Homo sapiens) (UniProt Q9Y271+Q9NS75); experiment: Inhibition of Ovalbumin (OA) induced bronchospasm in the guinea pig when administered intraduodenally (50 mg/kg); assay type: functional, organism-based; conditions: Cavia porcellus; target entry is the homologue from another species
Procedure, shortened: as §1

Cavia porcellus [5] = experiment: Antagonist activity was determined by the ability to inhibit of LTD4 (leukotriene D4) induced bronchospasm when administered per orally; assay type: functional; conditions: po
Procedure, shortened: as §2

Cavia porcellus [6] = experiment: Antagonist activity was determined by the ability to inhibit of ovalbumin induced bronchospasm when administered intraduodenally; assay type: functional; conditions: intraduodenal
Procedure, shortened: as §1

Cavia porcellus [7] = experiment: Antagonist activity was determined by the ability to inhibit of LTD4 (leukotriene D4) induced bronchospasm when administered intraduodenally; assay type: functional; conditions: intraduodenal
Procedure, shortened: as §1

Cavia porcellus [8] = experiment: Relative inhibitory potency against ovalbumin induced bronchospasm when administered per orally; assay type: functional
Cavia porcellus [9] = organism: Cavia porcellus; experiment: relative potency antagonist on LTD4-induced contraction of isolated guinea pig trachea; assay type: functional
Procedure, shortened: (§3)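 Guinea pig tracheal spirals stretched to near-optimal length and equilibrated 1.5 h, washed every 15 min. Indomethacin (5 μM) was present in all tissues. Cumulative LTD4 dose-response curves were recorded isometrically via force transducers. Paired proximal/distal strips from one animal got solvent control or drug. Values are negative log, mean ± SEM, and were compared by Student's t test.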

Cavia porcellus [10] = experiment: Relative inhibitory potency against LTD4 (leukotriene D4) induced bronchospasm when administered intraduodenally; assay type: functional
Cavia porcellus [11] = experiment: Relative inhibitory potency against ovalbumin induced bronchospasm when administered intraduodenally; assay type: functional
Cavia porcellus [12] = experiment: Relative inhibitory potency against LTD4 (leukotriene D4) induced bronchospasm when administered per orally; assay type: functional
Cavia porcellus [13] = organism: Cavia porcellus; experiment: Antagonist activity towards LTD4-induced contraction of isolated guinea pig; assay type: functional
Procedure, shortened: as §3

Cavia porcellus [14] = experiment: Inhibition of Ovalbumin (OA) induced bronchospasm in the guinea pig when administered perorally (50 mg/kg); assay type: functional
Procedure, shortened: as §2

Cavia porcellus [15] = experiment: Inhibition of LTD4 (leukotriene) induced bronchospasm in the guinea pig when administered intraduodenally at 25 mg/kg
Cavia porcellus [16] = experiment: Inhibition of LTD4 (leukotriene) induced bronchospasm in the guinea pig when administered perorally (50 mg/kg)
Cavia porcellus [17] = experiment: Inhibition of LTD4 (leukotriene) induced bronchospasm in the guinea pig when administered perorally at 25 mg/kg; NA means not active; assay type: functional, organism-based; set-up: dose 25 mg/kg
Procedure, shortened: as §2

Cavia porcellus [18] = experiment: Inhibition of LTD4 (leukotriene) induced bronchospasm in the guinea pig when administered perorally (50 mg/kg); remark: listed apart in the source
Cavia porcellus [19] = experiment: Inhibition of Ovalbumin (OA) induced bronchospasm in the guinea pig when administered intraduodenally at 25 mg/kg; assay type: functional; conditions: route intraduodenal
Procedure, shortened: as §1

Cavia porcellus [20] = experiment: Inhibition of Ovalbumin (OA) induced bronchospasm in the guinea pig when administered perorally at 25 mg/kg; assay type: functional; conditions: route oral
Procedure, shortened: as §2

Cysteinyl leukotriene receptor (Homo sapiens), sequence (Q9NS75 whole entry, looked up): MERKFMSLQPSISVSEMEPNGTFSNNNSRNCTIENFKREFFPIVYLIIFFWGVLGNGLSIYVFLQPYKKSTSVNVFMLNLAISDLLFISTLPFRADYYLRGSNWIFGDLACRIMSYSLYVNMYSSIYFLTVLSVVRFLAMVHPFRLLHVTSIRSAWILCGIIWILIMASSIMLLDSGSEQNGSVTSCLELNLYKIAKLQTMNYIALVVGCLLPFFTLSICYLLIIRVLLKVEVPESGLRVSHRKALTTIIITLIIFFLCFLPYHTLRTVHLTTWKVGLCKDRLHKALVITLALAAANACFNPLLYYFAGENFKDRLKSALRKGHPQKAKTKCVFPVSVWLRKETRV
Cysteinyl leukotriene receptor (Homo sapiens), sequence (Q9Y271 whole entry, looked up): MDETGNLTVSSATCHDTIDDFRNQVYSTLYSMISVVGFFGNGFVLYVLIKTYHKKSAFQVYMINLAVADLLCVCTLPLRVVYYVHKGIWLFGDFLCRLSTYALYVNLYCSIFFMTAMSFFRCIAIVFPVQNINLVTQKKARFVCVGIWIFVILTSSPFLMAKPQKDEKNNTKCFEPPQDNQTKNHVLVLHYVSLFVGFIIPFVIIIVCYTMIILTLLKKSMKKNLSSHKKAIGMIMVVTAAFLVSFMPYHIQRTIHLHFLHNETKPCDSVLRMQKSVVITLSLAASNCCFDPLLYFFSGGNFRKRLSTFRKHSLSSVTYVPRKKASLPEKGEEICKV

CCC1=NCC(c2cccc(OCc3ccc4ccccc4n3)c2)O1 (configuration not stated)
inhibition (Cavia porcellus [1]): 80%
inhibition (Cavia porcellus [2]): inactive

NCC(O)c1cccc(OCc2ccc3ccccc3n2)c1 (configuration not stated)
inhibition (Cavia porcellus [1]): 23%

CCN(CC)C(=O)N(C)C[C@H](O)c1cccc(OCc2ccc3ccccc3n2)c1
ED50 (Cavia porcellus [3]): 55 mg/kg
inhibition [4]: 75%
ED50 (Cavia porcellus [5]): 56 mg/kg
ED50 (Cavia porcellus [6]): 20 mg/kg
ED50 (Cavia porcellus [7]): 9 mg/kg
Potency (Cavia porcellus [8]): 1.4
Potency (Cavia porcellus [9]): 23
Potency (Cavia porcellus [10]): 1.5
Potency (Cavia porcellus [11]): 1.1
Potency (Cavia porcellus [12]): 1.8
pkB (Cavia porcellus [13]): 5.22
Inhibition (Cavia porcellus [14]): 25%

CCN(CC)C(=O)N(C)CC(=O)c1cccc(OCc2ccc3ccccc3n2)c1
inhibition (Cavia porcellus [1]): 26%

O=C(NCC(O)c1cccc(OCc2ccc3ccccc3n2)c1)c1ccccc1 (configuration not stated)
inhibition (Cavia porcellus [15]): 18%

c1cncc(C2=NCC(c3cccc(OCc4ccc5ccccc5n4)c3)O2)c1 (configuration not stated)
inhibition (Cavia porcellus [16]): inactive
inhibition (Cavia porcellus [17]): inactive
inhibition (Cavia porcellus [15]): 86%

O=C1OC(c2cccc(OCc3ccc4ccccc4n3)c2)CN1Cc1ccc2ccccc2n1 (configuration not stated)
inhibition [4]: 50%
inhibition (Cavia porcellus [1]): 31%

CCN(CC)C(=O)N(C)C[C@H](O)c1cccc(OCc2nc3ccccc3s2)c1
inhibition [4]: 36%
inhibition (Cavia porcellus [1]): 59%
Inhibition (Cavia porcellus [14]): 41%

c1cc(OCc2ccc3ccccc3n2)cc(C2CN=C(c3cccs3)O2)c1 (configuration not stated)
inhibition (Cavia porcellus [1]): 41%

c1ccc(C2=NCC(c3cccc(OCc4ccc5ccccc5n4)c3)O2)cc1 (configuration not stated)
inhibition (Cavia porcellus [15]): 11%

CN(C)C(=O)N(C)C[C@H](O)c1cccc(OCc2ccc3ccccc3n2)c1
inhibition (Cavia porcellus [16]): 15%
inhibition (Cavia porcellus [18]): 15%
inhibition (Cavia porcellus [1]): 93%

CN1CC(c2cccc(OCc3nc4ccccc4n3C)c2)OC1=O (configuration not stated)
inhibition in vivo at 25 mg/kg (Cavia porcellus [19]): 68%
inhibition (Cavia porcellus [1]): 65%

c1cc(OCc2ccc3ccccc3n2)cc(C2CN=C(c3ccncc3)O2)c1 (configuration not stated)
inhibition (Cavia porcellus [16]): inactive
inhibition (Cavia porcellus [15]): 77%

CN1C[C@H](c2cccc(OCc3ccc4ccccc4n3)c2)OC1=O
inhibition (Cavia porcellus [1]): 99%
inhibition (Cavia porcellus [2]): inactive

COC(=O)C1CCCN1C(=O)N(C)C[C@H](O)c1cccc(OCc2ccc3ccccc3n2)c1 (some centres not stated)
inhibition [4]: 23%
inhibition (Cavia porcellus [1]): 71%

O=C(NCC(O)c1cccc(OCc2ccc3ccccc3n2)c1)c1cccs1 (configuration not stated)
inhibition (Cavia porcellus [17]): inactive
inhibition (Cavia porcellus [15]): 82%

CCC(=O)N(C)C[C@H](O)c1cccc(OCc2nc3ccccc3n2C)c1
inhibition [4]: 66%
inhibition (Cavia porcellus [18]): 13%
inhibition (Cavia porcellus [1]): 51%

O=S(=O)(NCC(O)c1cccc(OCc2ccc3ccccc3n2)c1)C(F)(F)F (configuration not stated)
inhibition in vivo at 25 mg/kg (Cavia porcellus [20]): -53%
inhibition in vivo at 25 mg/kg (Cavia porcellus [19]): 29%
inhibition (Cavia porcellus [15]): 83%

CCOC(=O)CC1=NCC(c2cccc(OCc3ccc4ccccc4n3)c2)O1 (configuration not stated)
inhibition (Cavia porcellus [15]): 77%
